# Assay results from different studies.
# Target: Phosphatidylinositol 3-kinase catalytic subunit type 3 (PIK3C3, Homo sapiens, UniProt Q8NEB9)
Structure (SMILES),effect on,method,concentration,remaining binding
C=CC(=O)N1CCC(C(=O)NCC(=O)N2CCN(c3nc(-c4cnc(N)nc4C(F)F)nc(N4CCOCC4)n3)CC2)CC1,binding,competition with immobilised ligand,1 µM,4.5%
N[C@@H]1CCN(c2nccc(-c3cnn4ncccc34)n2)C1,binding,,1 µM,83%
Cc1cnc(Nc2ccc(C(=O)N3CCC(N4CCCC4)CC3)cc2)nc1-c1cc2ccccc2s1,binding,competition with immobilised ligand,1 µM,14%
CN(C)c1nccc(-c2cnn3ncccc23)n1,binding,,1 µM,100%
CC1=C(C#N)C(c2ccc3c(c2)c(NC(=O)c2ccccc2C)nn3C)C(C#N)=C(C)N1,cell-free assay,competition with immobilised ligand,1 µM,87%
O=C(NCCCN1CCOCC1)c1ccc(Nc2nccc(-c3cc4ccccc4s3)n2)cc1,binding,competition with immobilised ligand,1 µM,0.6%
CN(C)CC#Cc1ccc(OCCCc2sc(N3CCc4cccc(C(=O)Nc5nc6ccccc6s5)c4C3)nc2C(=O)O)c(F)c1,cell-free assay,competition with immobilised ligand,1 µM,100%
C[C@@H](c1ccc(-n2cnc3c(N)ncnc32)cc1)N1CCc2nn(C)c(Cc3ccccc3)c2C1=O,binding,competition with immobilised ligand,0.1 µM,76%
O=C(O)c1cc(-c2ccc(C3CCNCC3)cc2)c2ccc(-c3ccc(C(F)(F)F)cc3)cc2c1,cell-free assay,competition with immobilised ligand,1 µM,100%
C[C@H]1CCN(c2nccc(-c3cnn4ncccc34)n2)C1,binding,,1 µM,86%
Cc1c(NC(=O)c2cc(C(N)=O)nc3cc(F)ccc23)c(C(F)(F)F)nn1Cc1ccc(C(C)(C)C)cc1,cell-free assay,competition with immobilised ligand,1 µM,100%
c1cncc(-c2cccc(Nc3nccc(NC4CCCCC4)n3)c2)c1,binding,competition with immobilised ligand,10 µM,21%
Cc1cc(-n2nc(Cc3cc(F)cc(C(F)(F)F)c3)nc2C)ccc1C(N)=O,cell-free assay,competition with immobilised ligand,1 µM,100%
O=C(c1ccc(Nc2ncc(Cl)c(-c3cc4ccccc4s3)n2)cc1)N1CCC(N2CCCC2)CC1,binding,competition with immobilised ligand,1 µM,53%
CN(c1nccc(-c2cnn3ncccc23)n1)C1CC1,binding,,1 µM,100%
O=C(NC[C@@H]1[C@H]2CN(C(=O)OCc3cc(C(F)(F)F)cc(C(F)(F)F)c3)C[C@@H]12)c1ccc2[nH]nnc2c1,cell-free assay,competition with immobilised ligand,1 µM,72%
COc1ccnn2ncc(-c3ccnc(N(C)C)n3)c12,binding,,1 µM,96%
O=C(NCC1CCOCC1)c1n[nH]cc1NC(=O)c1c(F)cccc1F,binding,competition with immobilised ligand,1 µM,97%
c1cnn2ncc(-c3ccnc(N4CCC45COC5)n3)c2c1,binding,,1 µM,48%
CNC(=O)[C@@H]1CC[C@@H](n2c(-c3ccc4cnccc4c3)nc3ccc(C(=O)NCc4cccc(C(N)=O)c4)cc32)C1,binding,competition with immobilised ligand,1 µM,7.2%
